The record followed here is ChEMBL document CHEMBL4680311, “Synthesis, characterization, in vitro SAR study, and preliminary in vivo toxicity evaluation of naphthylmethyl substituted bis-imidazolium salts” (Bioorg Med Chem, 2021).

Experiment [1] relates to NCI-H460. Put plainly: Cytotoxicity against human NCI-H460 cells assessed as cell growth inhibition measured after 72 hrs by MTT assay. The class given is functional, cell-based. The note with it: NCI-H460, 72 h. In outline: (§1)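 Cells kept in RPMI 1640 with 10% FBS at 37 °C, 5% CO₂, passaged every 2–3 days; grown to confluence, seeded at 5,000–7,000 cells/well depending on line, incubated 24 h. Compounds dissolved in 1% DMSO, diluted in medium to 1, 4, 16, 32 μM (6 replicates each), 72 h exposure. MTT 3–4 h, medium aspirated, DMSO added, 15 min, OD 540 nm; IC50 relative to untreated cells.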
For orientation: Formazan colour is commonly taken as a measure of viable cells.

Experiment [2] concerns NCI-H1975. Put plainly: Cytotoxicity against human NCI-H1975 cells assessed as cell growth inhibition measured after 72 hrs by MTT assay. The class given is functional, cell-based. The note with it: NCI-H1975, 72 h. The method, boiled down:
as §1

Experiment [3] relates to HCC827. Briefly: Cytotoxicity against human HCC827 cells assessed as cell growth inhibition measured after 72 hrs by MTT assay. The class given is functional, cell-based. Particulars: HCC827, 72 h. The method, boiled down: as §1
The test system of experiment [4] is NCI-H23. Briefly: Antiproliferative activity against human NCI-H23 cells assessed as cell growth at 10 uM incubated for 48 hrs by sulforhodamine B assay relative to control. It is filed as functional. Particulars: read-out: Activity. In outline:
(§2)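 NCI DTP NCI-60 one-dose screen on the NSCLC panel. Cells were seeded at densities set by doubling rate and incubated 24 h. They were then exposed to a single 10 μM dose for 48 h. Each value is a growth percentage relative to the initial cell population: positive means net growth, negative means net cell kill.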

The test system of experiment [5] is NCI-H226. Put plainly: Antiproliferative activity against human NCI-H226 cells assessed as cell growth at 10 uM incubated for 48 hrs by sulforhodamine B assay relative to control. It is filed as functional. Particulars: read-out: Activity. The method, boiled down:
as §2
For orientation: In SRB staining, fixed cells bind dye roughly in proportion to their protein.

Experiment [6] has as its system A549. Briefly: Antiproliferative activity against human A549/ATCC cells assessed as cell growth at 10 uM incubated for 48 hrs by sulforhodamine B assay relative to control. It is filed as functional. Particulars: read-out: Activity. The method, boiled down:
as §2

In experiment [7] the test system is NCI-H460. Briefly: Antiproliferative activity against human NCI-H460 cells assessed as cell growth at 10 uM incubated for 48 hrs by sulforhodamine B assay relative to control. It is filed as functional. Particulars: read-out: Activity. The method, boiled down: as §2
The subject of experiment [8] is A549. Put plainly: Cytotoxicity against human A549 cells assessed as cell growth inhibition measured after 72 hrs by MTT assay. The class given is functional, cell-based. Particulars: A549, 72 h. The method, boiled down: as §1
Experiment [9] concerns HOP-62. Briefly: Antiproliferative activity against human HOP-62 cells assessed as cell growth at 10 uM incubated for 48 hrs by sulforhodamine B assay relative to control. Particulars: read-out: Activity. The class given is functional. In outline:
as §2

For experiment [10], the system named is NCI-H322M. Put plainly: Antiproliferative activity against human NCI-H322M cells assessed as cell growth at 10 uM incubated for 48 hrs by sulforhodamine B assay relative to control. It is filed as functional. The note with it: read-out: Activity. In outline:
as §2

The subject of experiment [11] is NCI-H522. Briefly: Antiproliferative activity against human NCI-H522 cells assessed as cell growth at 10 uM incubated for 48 hrs by sulforhodamine B assay relative to control. It is filed as functional. The note with it: read-out: Activity. The method, boiled down:
as §2

Experiment [12] has as its system EKVX. Put plainly: Antiproliferative activity against human EKVX cells assessed as cell growth at 10 uM incubated for 48 hrs by sulforhodamine B assay relative to control. It is filed as functional. Particulars: read-out: Activity. In outline:
as §2

In experiment [13] the test system is HOP-92. Briefly: Antiproliferative activity against human HOP-92 cells assessed as cell growth at 10 uM incubated for 48 hrs by sulforhodamine B assay relative to control. The class given is functional. The note with it: read-out: Activity. In outline: as §2
For experiment [14], the system named is HOP-92. Put plainly: Growth inhibition of human HOP-92 cells incubated for 48 hrs by sulforhodamine B assay. It is filed as functional. In outline:
(§3)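 NCI DTP NCI-60 five-dose screen, same procedure as the one-dose assay: 24 h preincubation, then 48 h exposure. Five tenfold-spaced concentrations were used, from 100 μM to 10 nM or from 25 μM to 2.5 nM depending on compound. GI50, TGI and LC50 were read from growth-percentage curves relative to control cells.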

Experiment [15] relates to NCI-H460. Briefly: Growth inhibition of human NCI-H460 cells incubated for 48 hrs by sulforhodamine B assay. It is filed as functional. The method, boiled down:
as §3

The subject of experiment [16] is A549. Briefly: Growth inhibition of human A549/ATCC cells incubated for 48 hrs by sulforhodamine B assay. It is filed as functional. In outline:
as §3

The subject of experiment [17] is NCI-H522. Briefly: Growth inhibition of human NCI-H522 cells incubated for 48 hrs by sulforhodamine B assay. It is filed as functional. In outline: as §3
The test system of experiment [18] is HOP-62. Put plainly: Growth inhibition of human HOP-62 cells incubated for 48 hrs by sulforhodamine B assay. It is filed as functional. In outline: as §3
Experiment [19] deals with NCI-H23. Briefly: Growth inhibition of human NCI-H23 cells incubated for 48 hrs by sulforhodamine B assay. It is filed as functional. In outline: as §3
The subject of experiment [20] is NCI-H226. Put plainly: Growth inhibition of human NCI-H226 cells incubated for 48 hrs by sulforhodamine B assay. The class given is functional. In outline: as §3
The test system of experiment [21] is NCI-H322M. Put plainly: Growth inhibition of human NCI-H322M cells incubated for 48 hrs by sulforhodamine B assay. The class given is functional. The method, boiled down: as §3
Experiment [22] deals with EKVX. Briefly: Growth inhibition of human EKVX cells incubated for 48 hrs by sulforhodamine B assay. The class given is functional. The method, boiled down:
as §3

The mark [23] stands for this setting: read-out: LC50 (the source's name).

pIC50: −log10 of the molar value.

Consider `c1ccc2cc(Cn3cc[n+](Cc4ccc5ccccc5c4)c3)ccc2c1`, for which the results for the pIC50 in experiment [1], in experiment [2] and in experiment [3] were 5.40, 5.22 and 5.05, respectively.
Turning to `c1ccc2cc(Cn3cc[n+](CCCCCCn4cc[n+](Cc5ccc6ccccc6c5)c4)c3)ccc2c1`, the growth at 10 µM in experiment [4] turned out to be 30.5%; in [5] it was 69.6%; in [6] it was 38.6%; in experiment [7], 24.6%; in [9], 55.8%; in experiment [10], 76.2%. The growth at 10 µM in experiment [11] turned out to be 33.1%; in experiment [12], 37.3%; in experiment [13], 59.9%. Also, the pIC50 (as a rule, −log10 of the IC50, conventionally taken in molar units) was above 6.00 in experiment [8], 5.70 in [1], 5.22 in [2] and 4.92 in experiment [3].
Regarding `c1ccc2cc(Cn3cc[n+](CCCCCCCCCCCCn4cc[n+](Cc5ccc6ccccc6c5)c4)c3)ccc2c1`, the growth at 10 µM in experiment [4] was -80.3%; in experiment [5], -42.1%; in experiment [6], -74.2%; in experiment [9], -58%; in experiment [10] it was -18.4%; in [12], -62.6%. Besides, the growth at 10 µM in [13] is -68.2%. Besides, the GI50 (usually the concentration giving 50% growth inhibition) worked out at 0.5 µM in experiment [14]; 0.814 µM in experiment [15]; 0.744 µM in [16]; 0.47 µM in experiment [17]; 0.815 µM in [18]; 0.722 µM in [19]. In addition, the GI50 in experiment [20] amounted to 0.984 µM; in [21], 0.859 µM; in [22], 0.893 µM. Also, the LC50 (concentration giving 50% net cell kill) stood at 7.29 µM in [14], 14.6 µM in [15], 12.2 µM in [18] and 10.4 µM in experiment [21]. Moreover, the TGI (in general, the concentration at which net growth stops) in experiment [15] is 2.96 µM; in experiment [20], 5.52 µM; in [21] it was 3.9 µM. For the same compound, the pIC50 in experiment [8] was above 6.00; in experiment [1], above 6.00; in [2] it was above 6.00; in experiment [3] it was 5.40. Besides, the results for the CC50 in experiment [16] (setting [23]) and in [17] (setting [23]) were 14.2 µM and 9.89 µM, respectively. The median lethal concentration (LC50) – broadly, the concentration lethal to half of the exposed cells or organisms – in [19] was 11.2 µM; in [20] it was above 25 µM; in experiment [22], 20.8 µM.
On to `c1ccc2cc(Cn3cc[n+](CCn4cc[n+](Cc5ccc6ccccc6c5)c4)c3)ccc2c1`, for which the growth at 10 µM was found to be 88.9% in experiment [4]; 82.7% in experiment [5]; 64.1% in experiment [6]; 86% in experiment [9]; 86.4% in experiment [10]; 91.4% in [12]. Also, in [13], the growth at 10 µM stood at 79.2%. For the same compound, the pIC50 was below 4.52 in experiment [8], 4.85 in experiment [1], below 4.52 in experiment [2] and below 4.52 in experiment [3].
In the case of `c1ccc2cc(Cn3cc[n+](CCCCCCCn4cc[n+](Cc5ccc6ccccc6c5)c4)c3)ccc2c1`, the growth at 10 µM was 14.4% in experiment [4]; 59.5% in experiment [5]; 26.7% in experiment [6]; 14.6% in experiment [7]; 32.6% in experiment [9]; 58.6% in experiment [10]. Also, the growth at 10 µM in experiment [11] came to 5.87%; in [12] it was 27.9%. In addition, the pIC50 in [8] was 5.70; in experiment [1] it was 5.52; in experiment [2], 5.52; in [3], 5.00.
`c1ccc2cc(Cn3cc[n+](Cn4cc[n+](Cc5ccc6ccccc6c5)c4)c3)ccc2c1`: the growth at 10 µM is 88.3% in experiment [4]; 92.6% in [5]; 70.8% in [6]; 84.2% in [9]; 87.6% in [10]; 51% in [11]. Besides, the growth at 10 µM in experiment [12] came to 89.4%; in [13] it was 67%. Besides, the pIC50 was below 4.52 in experiment [8], 4.80 in [1], below 4.52 in experiment [2] and below 4.52 in experiment [3].
Regarding `c1ccc2cc(Cn3cc[n+](CCCn4cc[n+](Cc5ccc6ccccc6c5)c4)c3)ccc2c1`, the growth at 10 µM was determined as 77.8% in [4]; 81.9% in experiment [5]; 62.3% in experiment [6]; 75.3% in [7]; 67.2% in [9]; 84.4% in experiment [10]. Besides, the growth at 10 µM in experiment [11] came out at 56.6%; in experiment [12] it was 82.7%; in experiment [13], 67.5%. In addition, the pIC50 is 4.66 in [8], 4.70 in experiment [1], below 4.52 in [2] and below 4.52 in [3].
For `c1ccc2cc(Cn3cc[n+](CCCCn4cc[n+](Cc5ccc6ccccc6c5)c4)c3)ccc2c1`, the growth at 10 µM was 44% in experiment [4]; 82% in experiment [5]; 49.3% in [6]; 38.2% in [7]; 54.8% in experiment [9]; 90% in experiment [10]. Also, the growth at 10 µM in experiment [11] came out at 43.4%; in experiment [12], 58.1%; in [13], 68.4%. Further, the negative-log IC50 (pIC50) in [8] is 5.40; in [1] it was 5.40; in experiment [2] it was 4.96; in [3] it was 4.89.
As to `c1ccc2cc(Cn3cc[n+](CCCCCn4cc[n+](Cc5ccc6ccccc6c5)c4)c3)ccc2c1`, the growth at 10 µM is 45.3% in experiment [4]; 72.6% in [5]; 41.7% in experiment [6]; 30.5% in [7]; 57% in experiment [9]; 86.2% in experiment [10]. Further, the growth at 10 µM in experiment [11] was determined as 35.7%; in experiment [12] it was 47.1%; in [13], 66%. Besides, the pIC50 is 5.40 in experiment [8], 5.70 in experiment [1], 4.92 in [2] and below 4.52 in experiment [3].
